Experimental data gathered from unrelated publications.
Protocols differ between the studies behind these lines.
Dihydrofolate reductase: Dihydrofolate reductase (Bos taurus, UniProt P00376)
MAPK14: Mitogen-activated protein kinase 14 (MAPK14, Homo sapiens, UniProt Q16539)
Si: Sucrase-isomaltase, intestinal (Si, Rattus norvegicus, UniProt P23739)

Compound	target	test	IC50
COc1ccc(-n2nc(C(=O)c3ccc(Nc4cnccn4)cc3)sc2=N)cc1	Dihydrofolate reductase	enzyme activity, inhibitor	11.7 µM
c1ccc(-c2occc2-c2ccnc3ccccc23)nc1	MAPK14	enzyme activity, inhibitor, ADP detection	> 30 µM
N=c1sc(C(=O)c2ccc(Nc3cnccn3)cc2)nn1-c1ccc([N+](=O)[O-])cc1	Dihydrofolate reductase	enzyme activity, inhibitor	4.48 µM
COc1cc(C(=O)O)ccc1O	Si	enzyme activity, inhibitor, absorbance	1650 µM
COc1ccc(N2N=C(C(C)=O)SC2=C(C#N)C(=O)c2ccc(Nc3cnccn3)cc2)cc1	Dihydrofolate reductase	enzyme activity, inhibitor	3.82 µM
Cc1cc(O)c(-c2ccc([C@@H](C)CN(C)C)cc2)c2c1[nH]c(=O)c1sccc12	Cyclin-dependent kinase 14, with cyclin Y (CDK14, Homo sapiens, UniProt O94921)	enzyme activity, inhibitor	> 1 µM
Oc1ccccc1-c1n[nH]cc1-c1ccnc2ccccc12	MAPK14	enzyme activity, inhibitor, ADP detection	0.73 µM
CN1CCC(CNc2ccc3ncc(-c4cccc(OC(F)(F)F)c4)n3n2)CC1	5-hydroxytryptamine receptor 1A (HTR1A, Homo sapiens, UniProt P08908)	cAMP, agonist	7.13 µM
c1ccc(Cc2[nH]nc(-c3ccccn3)c2-c2ccnc3ccccc23)cc1	MAPK14	enzyme activity, inhibitor, ADP detection	5.2 µM
COc1cc(C=O)cc(OC)c1O	Si	enzyme activity, inhibitor, absorbance	1110 µM
CNCc1cc(-c2cc(O)ccc2OC(F)(F)F)ccc1F	Estrogen receptor (ESR1, Homo sapiens, UniProt P03372, D538G)	coactivator recruitment, TR-FRET	~18 µM
CC(C)(C)NS(=O)(=O)c1cccc(C(=O)N2CC3(CCC4(CC4)CC3)c3cc(NS(C)(=O)=O)ccc32)c1	Kinesin-like protein KIFC1 (KIFC1, Homo sapiens, UniProt Q9BW19)	ATPase activity, inhibitor	> 100 µM
